Source: PubChem (several laboratories)
TRPC6 activator: mouse TRPC6 channel activation; HEK293-TRPC6 membrane potential dye fluorescence; active compounds read high; B-score at 10 µM; hit rate 0.13% among 310,000; AID 2550;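 active = B-score of the integrated fluorescence ratio above library mean plus 3 SD, and starting fluorescence ratio within library mean plus 5 SD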;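 also: higher score means more depolarization so channel activation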
Target sequence (Q61143 whole entry, looked up): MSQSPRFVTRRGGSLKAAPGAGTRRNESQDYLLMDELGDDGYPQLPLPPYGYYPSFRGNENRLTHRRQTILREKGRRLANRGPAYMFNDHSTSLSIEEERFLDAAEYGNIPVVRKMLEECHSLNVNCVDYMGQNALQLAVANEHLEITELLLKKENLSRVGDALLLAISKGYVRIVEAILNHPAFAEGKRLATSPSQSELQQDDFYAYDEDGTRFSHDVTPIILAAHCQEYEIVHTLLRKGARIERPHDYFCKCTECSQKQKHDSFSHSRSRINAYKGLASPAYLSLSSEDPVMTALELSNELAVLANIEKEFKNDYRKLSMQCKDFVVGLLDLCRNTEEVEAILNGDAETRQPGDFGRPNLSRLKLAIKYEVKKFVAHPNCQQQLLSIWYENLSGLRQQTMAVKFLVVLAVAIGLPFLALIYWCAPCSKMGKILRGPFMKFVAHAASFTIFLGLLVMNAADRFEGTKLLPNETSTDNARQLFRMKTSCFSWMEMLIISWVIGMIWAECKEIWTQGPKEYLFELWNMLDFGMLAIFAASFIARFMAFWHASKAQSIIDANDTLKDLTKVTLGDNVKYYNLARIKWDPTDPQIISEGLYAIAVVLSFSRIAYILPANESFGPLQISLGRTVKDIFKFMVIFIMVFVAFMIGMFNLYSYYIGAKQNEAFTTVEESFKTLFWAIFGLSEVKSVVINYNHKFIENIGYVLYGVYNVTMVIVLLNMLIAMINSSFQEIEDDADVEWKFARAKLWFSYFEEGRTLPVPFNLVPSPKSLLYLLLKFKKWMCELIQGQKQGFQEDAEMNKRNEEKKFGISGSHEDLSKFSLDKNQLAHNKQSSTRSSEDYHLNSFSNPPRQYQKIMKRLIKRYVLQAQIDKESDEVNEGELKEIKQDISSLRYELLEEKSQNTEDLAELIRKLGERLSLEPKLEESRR
TRPC6 inh: mouse TRPC6 channel inhibition. hit rate 1.1% among 310,000. HEK293-TRPC6, membrane potential dye, ACh-evoked depolarization; active compounds read low. Q61143. B-score at 10 µM;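 active = B-score under library mean minus 3 SD, initial fluorescence not abnormally high, positive integrated signal ratio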;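 also: B-score derived from integrated fluorescence ratio over the kinetic read; more negative B-score means stronger inhibition of depolarization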
FID counter: counter-screen for HCV NS3 helicase inhibitors: DNA intercalator displacement. DNA fluorescent intercalator displacement, fluorescence. inhibition, % at 7.9 µM. hit rate 0.17% among 290,000. AID 1845; in the data active = inhibition above about 37%;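 also: 0% = vehicle and 100% = reference compound; higher means more ethidium bromide displaced from hairpin DNA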
TRPC4 agonist: TRPC4 (mouse) channel activation; Q9QUQ5; HEK293 TRPC4beta/mu-opioid, Fluo4 calcium fluorescence; active compounds read high; B-score at 10 µM; hit rate 0.49% among 310,000;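 active = B-score above 5 SD of library B-scores, and initial fluorescence ratio not above library mean plus 5 SD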;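 also: positive B-score marks a calcium rise read as TRPC4 activation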
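Assay system: HEK293 stable line with TRPC4beta plus mu-opioid receptor; schedule: 45 min room-temperature Fluo4 loading, 110 s read; technique: kinetic Fluo4 calcium fluorescence; evaluation: integrated baseline-normalised fluorescence ratio, converted to per-well B score; controls: buffer (low) and maximal DAMGO (high)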
TRPC4 PAM: TRPC4 (mouse) allosteric potentiation; B-score at 10 µM; AID 2227; HEK293 TRPC4beta/mu-opioid, DAMGO EC20, Fluo-4 Ca2+ flux; active compounds read high; Q9QUQ5; hit rate 0.42% among 310,000;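 active = B-score of calcium response area above 5 SD of library B-scores, with initial fluorescence ratio within 5 SD of library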;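 also: B-score of integrated fluorescence ratio over time as area under calcium response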
TRPC4 inh: blocks the mouse TRPC4 cation channel | HEK293 TRPC4beta/mu-opioid, DAMGO-evoked Fluo4 calcium flux; active compounds read low | Q9QUQ5 | hit rate 0.39% among 300,000 | B-score at 10 µM;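 active = B-score over 3 SD under the library average, no early fluorescence shift, positive overall ratio signal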
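Test system – stable TRPC4beta/mu-opioid receptor HEK293 cells · Probe or stimulus – DAMGO, a submaximal dose followed by a maximal one · Dosing – one concentration per compound · Signal – Fluo4 calcium fluorescence by kinetic imaging, 5 s 1 Hz baseline · Evaluation – per-well B score of integrated baseline-normalized Fluo4 ratio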
TRPC4 sel inh 2: second selectivity test of TRPC6 inhibitors: effect on mouse TRPC4; inhibition, % at 10 µM; HEK293 TRPC4/MOR, membrane potential dye fluorescence; channel activated by saturating DAMGO dose; AID 2776; hit rate 42% among 920; shares compounds with TRPC6 inh;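 active = compounds whose fluorescence signal differed from control wells by over 3 SD, either direction, in both duplicate plates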
TRPC4 spec: selectivity of TRPC6 inhibitors: effect on mouse TRPC4. shares compounds with TRPC6 inh. HEK293 TRPC4/mu-opioid, membrane potential fluorescence. activity change, negative = inhibition, % at 10 µM. hit rate 61% among 920;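 active = rise or fall in signal beyond 3 SD of buffer-only wells in both replicate plates, either sign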;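 also: integrated kinetic ratio of fluorescence range over baseline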
HEK293 MPD ctr 2-1: parental HEK293 nonspecific activity of TRPC6 inhibitors, second screen | shares compounds with TRPC6 inh | parental HEK293 membrane potential dye fluorescence; maximal acetylcholine challenge after compound addition | signal change vs control, % at 10 µM | hit rate 31% among 920 | AID 2779;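 active = membrane potential signal moving either way by over 3 SD of the maximum-effect control, in both duplicate plates, meaning non-specific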
HEK293 MPD ctr-1: parental HEK293 nonspecific activity of TRPC6 inhibitors; shares compounds with TRPC6 inh; membrane potential signal change, % at 10 µM; AID 2780; hit rate 60% among 920; parental HEK293 membrane potential dye fluorescence;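 active = membrane potential signal shifting up or down by more than 3 SD of buffer-only wells, on both duplicate plates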
HEK293 MPD ctr-2: parental HEK293 nonspecific activity of TRPC6 modulators; shares compounds with TRPC6 inh; membrane potential dye fluorescence; membrane potential signal change, % at 10 µM; hit rate 51% among 2,400; AID 488924;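 active = membrane potential signal moves up or down beyond 5 SD from buffer-only wells, on both duplicate plates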
HEK293 MPD ctr 2-2: second check of TRPC6 modulator effects in parental HEK293 cells; shares compounds with TRPC6 inh; membrane potential dye fluorescence; after compound, maximal acetylcholine stimulation; inhibition, % at 10 µM; hit rate 14% among 2,400;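 active = membrane potential signal drops by more than 5 SD from the mean control signal, in both duplicate plates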;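 also: plate controls were acetylcholine ECmax control wells for no effect and buffer only wells for full effect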
TRPC4 ctr mod: selectivity of TRPC6 modulators against mouse TRPC4 | shares compounds with TRPC6 inh | hit rate 69% among 2,400 | HEK293 TRPC4/mu-opioid, membrane potential fluorescence | percent change from control (negative = decrease, positive = increase), % at 10 µM;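 active = membrane potential signal moved up or down beyond 5 SD of buffer control wells, in both duplicate plates, actives on both sides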;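 also: plate controls were assay buffer wells for no effect and DAMGO maximal-effect wells for full effect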
TRPC4 ctr inh 2: second selectivity test of TRPC6 modulators against mouse TRPC4 | hit rate 55% among 2,400 | HEK293 TRPC4/mu-opioid, membrane potential dye fluorescence; stimulated with maximal-effect DAMGO | inhibition, % at 10 µM | AID 488928 | shares compounds with TRPC6 inh;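 active = drop in membrane potential signal beyond 5 SD of the control wells in both duplicate plates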;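 also: TRPC4 counter screen for TRPC6 hits run under conditions tuned for TRPC6 not TRPC4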
TRPC6 inh conf: confirmation of mouse TRPC6 inhibitors; shares compounds with TRPC6 inh; HEK293-TRPC6, membrane potential dye, ACh-evoked depolarization; inhibition, % at 10 µM; hit rate 43% among 3,300; AID 488960;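 active = fluorescence ratio falls more than 5 SD below the full-stimulation control mean, in both duplicate runs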;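 also: integrated fluorescence ratio of peak minus minimum over baseline after agonist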
TRPC6 act confirm: confirmation of mouse TRPC6 activators | shares compounds with TRPC6 inh | HEK293-TRPC6 membrane potential dye fluorescence, FDSS | activation, % at 10 µM | hit rate 11% among 2,800 | AID 488961;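 active = ratio signal rise beyond 5 SD above unstimulated control wells' mean, seen in both duplicate runs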;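 also: plate controls were buffer EC0 wells for no effect and acetylcholine ECmax response for full effect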
An asterisk follows results filed as active; i = inactive; / = no result shown; ! = a repeat was not active. This is a sample that favours compounds with a hit; in the whole collection about 2.3% have one here.

SMILES | TRPC6 activator | TRPC6 inh | FID counter | TRPC4 agonist | TRPC4 PAM | TRPC4 inh | HEK293 MPD ctr-2 | HEK293 MPD ctr 2-2 | TRPC4 ctr mod | TRPC4 ctr inh 2 | TRPC6 inh conf | TRPC6 act confirm | others
CCn1c2c(c(=N)c3c1CCC3)CCCC2 | i | -5.3* | 0 | i | i | i | -284%* | i | -48%* | 31%* | i | i
O=C(C1CC1)N1CCCC(c2ccc(Cl)cc2)=N1 | i | -7* | -20 | i | i | i | / | / | / | / | i | / | TRPC4 sel inh 2=i;TRPC4 spec=9.6%*;HEK293 MPD ctr 2-1=i;HEK293 MPD ctr-1=5.5%*
O=C(COc1ccc(Br)cc1CNC1CCCCC1)NCCc1ccccc1 | i | -5.1* | 22 | i | i | i | 212%* | i | 41%* | 62%* | i | /
COC(=O)CS(=O)(=O)c1cc(Br)cc2c1N(C(C)=O)CC2 | i | i | -3 | i | i | i | / | / | / | / | / | /
COc1ccc(C(=O)c2coc3ccc(O)c(CN4CCCCC4)c23)cc1 | i | -8.8* | 4 | i | i | i | / | / | / | / | i | i | TRPC4 sel inh 2=40%*;TRPC4 spec=i;HEK293 MPD ctr 2-1=i;HEK293 MPD ctr-1=1.5%*
COCCCC/C(=N\OCCN)c1ccc(C(F)(F)F)cc1 | i | -5*! | 29 | i | i | i | i | i | 12%* | 48%* | 43%* | i
CCCCN(C(=O)CNC(=O)c1ccco1)C(C(=O)NC1CCCCC1)c1cccnc1 (configuration not stated) | i | i | -34 | i | i | i | / | / | / | / | / | /
CCOc1ccc(S(=O)(=O)n2ccnc2C)cc1 | i | i | -3 | i | i | i | / | / | / | / | / | /
CCC(C)NC(=O)c1ccc(C2SCC(=O)N2Cc2ccccc2)cc1 (configuration not stated) | i | -7.6* | -28 | i | i | i | / | / | / | / | i | i | TRPC4 sel inh 2=i;TRPC4 spec=i;HEK293 MPD ctr 2-1=i;HEK293 MPD ctr-1=i
Cc1ccc(C)c2[nH]c(=O)c(CCNC(=O)CCc3ccccc3)cc12 | i | i | -41 | i | i | i | / | / | / | / | / | /
Cc1cc(C)c(C)c(C(=O)C2OC(=O)C(C)(C)C(=O)C2(C)C)c1C (configuration not stated) | i | i | -7 | i | i | i | / | / | / | / | / | /
Cc1cc(-c2ccc(S(=O)(=O)N3CCN(c4ccccc4F)CC3)s2)on1 | i | i | -11 | i | i | i | / | / | / | / | / | /
